Activity calls are given as the source filed them. The calls are words filed in the database; no cut-off is given here.
Key:
[1] = tested on: A549; assay: Effect on glutathione peroxidase expression in human A549 cells assessed as transcript level at 5 µM after 24 hrs by RT-qPCR analysis relative to untreated control
[2] = tested on: Plasmodium berghei; assay: Antimalarial activity against Plasmodium berghei infected in mouse assessed as reduction in parasite load at 10 mg/kg for 4 days treated postinfection measured on day 7; assay type: functional; parameters: scale not given: the % may be the effect or the level left
Outline: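 Murine Plasmodium berghei infection model. Compound given subcutaneously at 10 mg/kg for 4 days after infection, 13 treated mice and 13 controls. Parasitemia is compared with untreated controls, with significance by Fisher's exact test.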

[3] = tested on: Plasmodium falciparum; assay: Upregulation of glutathione S-transferase mRNA level in Plasmodium falciparum 3D7 trophozoites at 126 nM after 12 hrs by RT-qPCR analysis relative to untreated control; assay type: functional, organism-based
Outline: (§1)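 Synchronized 3D7 trophozoites in RPMI/Albumax culture at 37°C under 3% O2, 3% CO2 were exposed 12, 15 or 18 h, then harvested by 0.02% saponin lysis. RNA was reverse-transcribed and analyzed by real-time PCR in quadruplicate. Quantification used ΔΔCT with 18S rRNA reference (LDH also checked), expressed as % of untreated control.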

[4] = tested on: A549; assay: Effect on glutathione reductase expression in human A549 cells assessed as transcript level at 5 nM after 24 hrs by RT-qPCR analysis relative to untreated control; assay type: functional; conditions: in the assay text read “5 µM” for “5 nM”
Outline: (§2)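 A549 cells are seeded at 2.5 × 10^5 per 25-cm2 well. At 40–45% confluence they are treated for 24 h with 166 or 662 μM, 158 or 315 μM, or 5 or 24 μM compound; controls receive <5% DMSO. Total RNA is DNase-treated and qRT-PCR is run in quadruplicate. Values are normalized to GAPDH and given as % of untreated control.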

[5] = tested on: Plasmodium falciparum; assay: Upregulation of glutathione synthetase mRNA level in Plasmodium falciparum 3D7 trophozoites at 126 nM after 15 hrs by RT-qPCR analysis relative to untreated control; assay type: functional
Outline: as §1

[6] = tested on: Plasmodium falciparum; assay: Downregulation of thioredoxin peroxidase mRNA level in Plasmodium falciparum 3D7 trophozoites at 126 nM after 18 hrs by RT-qPCR analysis relative to untreated control; assay type: functional
Outline: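 P. falciparum 3D7 trophozoites are exposed to 126 nM compound for 12, 15 or 18 h, then harvested by saponin lysis at 37°C. RNA is extracted and reverse-transcribed, and transcripts are quantified by real-time PCR in quadruplicate. Analysis uses ΔΔCT with 18S rRNA as reference (LDH also checked), expressed as % of untreated control.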

[7] = tested on: Plasmodium falciparum; assay: Upregulation of Heat shock protein mRNA level in Plasmodium falciparum 3D7 trophozoites at 126 nM by RT-qPCR analysis relative to untreated control; assay type: functional
Outline: as §1

[8] = molecular target: T1, Thioredoxin reductase (Homo sapiens, UniProt Q16881+Q9NNW7+Q86VQ6); assay: Inhibition of thioredoxin reductase in human A549 cells assessed as enzyme activity at 24 µM after 24 hrs by DTNB assay relative to untreated control; parameters: scale not given: the % may be the effect or the level left
[9] = tested on: A549; assay: Effect on glutathione S-transferase expression in human A549 cells assessed as transcript level at 662 nM after 24 hrs by RT-qPCR analysis relative to untreated control; assay type: functional; conditions: in the assay text read “662 µM” for “662 nM”
Outline: as §2

[10] = tested on: Plasmodium falciparum; assay: Antiplasmodial activity against chloroquine-resistant Plasmodium falciparum K1 in presence of chloroquine; assay type: functional
[11] = molecular target: T2, Glutathione reductase, mitochondrial (Homo sapiens) (UniProt P00390); assay: Inhibition of glutathione reductase in human A549 cells assessed as enzyme activity at 662 µM after 24 hrs relative to untreated control; parameters: scale not given: the % may be the effect or the level left
T2 sequence (whole entry): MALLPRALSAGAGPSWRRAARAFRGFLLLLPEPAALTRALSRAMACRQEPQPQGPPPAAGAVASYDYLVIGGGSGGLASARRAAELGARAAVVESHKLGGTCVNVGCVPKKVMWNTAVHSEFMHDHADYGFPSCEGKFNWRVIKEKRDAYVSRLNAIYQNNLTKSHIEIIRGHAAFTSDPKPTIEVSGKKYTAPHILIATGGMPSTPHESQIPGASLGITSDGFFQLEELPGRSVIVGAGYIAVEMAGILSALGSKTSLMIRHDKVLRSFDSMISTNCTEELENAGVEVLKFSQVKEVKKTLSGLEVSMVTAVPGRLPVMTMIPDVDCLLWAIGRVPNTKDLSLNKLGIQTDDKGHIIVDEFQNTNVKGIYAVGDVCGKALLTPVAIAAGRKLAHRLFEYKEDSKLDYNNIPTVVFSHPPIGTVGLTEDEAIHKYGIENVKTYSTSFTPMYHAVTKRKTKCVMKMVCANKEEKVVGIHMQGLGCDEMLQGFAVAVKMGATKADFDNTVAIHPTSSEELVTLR

[12] = tested on: A549; assay: Effect on thioredoxin reductase expression in human A549 cells assessed as transcript level at 166 nM after 24 hrs by RT-qPCR analysis relative to untreated control; assay type: functional; conditions: in the assay text read “166 uM” for “166 nM”
Outline: as §2

[13] = tested on: A549; assay: Effect on glutathione reductase expression in human A549 cells assessed as transcript level at 662 nM after 24 hrs by RT-qPCR analysis relative to untreated control; assay type: functional; conditions: in the assay text read “662 µM” for “662 nM”
Outline: as §2

[14] = tested on: A549; assay: Inhibition of glutathione S-transferase in human A549 cells assessed as enzyme activity at 166 µM after 24 hrs relative to untreated control; parameters: scale not given: the % may be the effect or the level left
[15] = tested on: A549; assay: Inhibition of glutathione peroxidase in human A549 cells assessed as enzyme activity at 158 µM after 24 hrs relative to untreated control; parameters: scale not given: the % may be the effect or the level left
[16] = tested on: A549; assay: Inhibition of glutathione S-transferase in human A549 cells assessed as enzyme activity at 158 µM after 24 hrs relative to untreated control; parameters: scale not given: the % may be the effect or the level left
[17] = tested on: A549; assay: Effect on glutathione peroxidase expression in human A549 cells assessed as transcript level at 315 nM after 24 hrs by RT-qPCR analysis relative to untreated control; assay type: functional; conditions: in the assay text read “315 µM” for “315 nM”
Outline: as §2

[18] = molecular target: T1, Thioredoxin reductase; assay: Inhibition of thioredoxin reductase in human A549 cells assessed as enzyme activity at 315 µM after 24 hrs by DTNB assay relative to untreated control; parameters: scale not given: the % may be the effect or the level left
[19] = molecular target: T1, Thioredoxin reductase; assay: Inhibition of thioredoxin reductase in human A549 cells assessed as enzyme activity at 158 µM after 24 hrs by DTNB assay relative to untreated control; parameters: scale not given: the % may be the effect or the level left

`O=c1oc2c(O)c(O)c(O)c3c(=O)oc4c(O)c(O)c(O)c1c4c23` [CORULEOELLAGIC ACID] was tested. Which Activity [1] did it give?
Its Activity is 51%.

And the Activity [2]?
The Activity was 30%.

And the Activity [3]?
The Activity was “inactive”.

And the Activity [4]?
The Activity was 77%.

What about the Activity [5] of the same molecule?
Its Activity is 128%.

What about the Activity [6] of the same molecule?
Its Activity is 19%.

What about the Activity [7] of the same molecule?
Its Activity is 158%.

What about the Activity [8] of the same molecule?
The Activity was 45%.

With `O=c1oc2c(O)c(O)cc3c(=O)oc4c(O)c(O)cc1c4c23` [ELLAGIC ACID] as the molecule, how does the Activity [9] read?
Its Activity is 131%.

What about the FIC50 [10] of the same molecule?
Its FIC50 is 1.

And the Activity [11]?
Its Activity is 85%.

And the Activity [12]?
The Activity was 115%.

What about the Activity [13] of the same molecule?
The Activity was 125%.

What about the Activity [14] of the same molecule?
Its Activity is 109%.

`O=c1oc2c(O)c(O)c(O)c3c(=O)oc4c(O)c(O)cc1c4c23` [FLAVELLAGIC ACID] was tested. Which Activity [15] did it give?
Its Activity is 122%.

What about the Activity [16] of the same molecule?
The Activity was 99%.

And the Activity [17]?
Its Activity is 77%.

What about the Activity [18] of the same molecule?
Its Activity is 115%.

What about the Activity [19] of the same molecule?
Its Activity is 91%.
